ChEMBL document CHEMBL1142730, “Design of HIV-1 protease inhibitors active on multidrug-resistant virus” (J Med Chem, 2005)
Converted amounts (≈) assume the structure as drawn.

Columns and labels:
[1] = tested on: Human immunodeficiency virus 1; experiment: Protease inhibitory activity against HIV-1 r13034 mutant strain was determined; type: functional, organism-based
[2] = tested on: Human immunodeficiency virus 1; experiment: Toxicity value against wild type HIV-1 IIIB was determined; type: functional
Method in brief: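 MT4 cells (150 000 cells/mL) mock-infected, run in parallel with HIV-infected cultures over an identical compound concentration range. Incubated 3 days at 37 °C, 5% CO₂. Reduced expression of the […] GFP reporter serves as the toxicity marker.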

[3] = tested on: Human immunodeficiency virus 1; experiment: Protease inhibitory activity against HIV-1 r13363 mutant strain was determined; type: functional, organism-based
[4] = tested on: Human immunodeficiency virus 1; experiment: Protease inhibitory activity against HIV-1 GSS004421 mutant strain was determined; type: functional, organism-based
[5] = tested on: Human immunodeficiency virus 1; experiment: Protease inhibitory activity against HIV-1 r13025 mutant strain was determined; type: functional, organism-based
[6] = tested on: Human immunodeficiency virus 1; experiment: Protease inhibitory activity against wild type HIV-1 IIIB was determined; type: functional, organism-based
[7] = In vivo time to reach maximum plasma concentration value in dog was determined at a dosage of 20 mg/kg; type: ADME, organism-based, Canis lupus familiaris; parameters: dose 20 mg/kg
Method in brief: (§1)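 Oral dosing in dog at 20 mg/kg, coadministered with ritonavir. Compound given as a solution in PEG400 or in 40% w/v hydroxypropyl-β-cyclodextrin with 2% citric acid. Plasma Cmax, Tmax, t1/2 and AUC determined.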

Rattus norvegicus = organism: Rattus norvegicus; experiment: In vitro metabolic stability value after 30 min of incubation with liver microsomes of rat was determined; type: functional; conditions: Microsome
Method in brief: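 Compound at 10 µM incubated at 37 °C with dog, human or rat liver microsomes. Residual parent compound quantified directly by LC-MS. Value is percent parent remaining after 30 min.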

[8] = In vivo half life value in dog was determined at a dosage of 20 mg/kg; type: ADME, organism-based, Canis lupus familiaris; parameters: dose 20 mg/kg; method in brief: as §1
Caco-2 [9] = experiment: In vitro increase in apparent permeability from basolateral to apical was determined in Caco-2 (human colon carcinoma) cells; type: functional, cell-based
Method in brief: (§2)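 Caco-2 monolayer apparent permeability measured apical-to-basolateral and basolateral-to-apical; reported as Papp in cm/s (×10⁶).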

[10] = In vitro solubility at was determined; pH=7; type: ADME
Method in brief: (§3)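 Aqueous solubility measured at pH 5 and pH 7, expressed in […].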

[11] = Maximum plasma concentration value in dog was determined at a dosage of 20 mg/kg; type: ADME, organism-based, Canis lupus familiaris; parameters: dose 20 mg/kg; method in brief: as §1
Caco-2 [12] = experiment: In vitro increase in apparent permeability from apical to basolateral was determined in Caco-2 (human colon carcinoma) cells; type: functional, cell-based; method in brief: as §2
[13] = In vivo area under the concentration time curve value in dog was determined at a dosage of 20 mg/kg; type: ADME, organism-based, Canis lupus familiaris; parameters: dose 20 mg/kg; method in brief: as §1
[14] = In vitro solubility at was determined; pH=5; type: ADME; method in brief: as §3
[15] = biological target: Human immunodeficiency virus type 1 protease (Human immunodeficiency virus 1, UniProt Q72874); experiment: Binding affinity against HIV-1 protease
Method in brief: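 Isothermal titration calorimetry by displacement: the protease was pre-titrated with acetylpepstatin (300 µM) as the weaker binder, then the inhibitor (125 or 200 µM in the syringe) was injected to saturation into protease (9–21 µM). Buffer was 10 mM sodium acetate pH 5.0, 2% DMSO, 2 mM TCEP. Heats of dilution were subtracted, and each run was done at least twice.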

| SMILES | pEC50 [1] | pCC50 [2] | pEC50 [3] | pEC50 [4] | pEC50 [5] | EC50 [6] | Tmax [7] | Metabolic stability (Rattus norvegicus) | half-life [8] | Papp (Caco-2 [9]) | solubility [10] | Cmax [11] | Papp (Caco-2 [12]) | AUC [13] | solubility [14] | Kd [15] |
| --- | --- | --- | --- | --- | --- | --- | --- | --- | --- | --- | --- | --- | --- | --- | --- | --- |
| Cc1cccc(C)c1OCC(=O)N[C@@H](Cc1ccccc1)[C@@H](O)C[C@H](Cc1ccccc1)NC(=O)[C@H](C(C)C)N1CCCNC1=O [LOPINAVIR] | 6.59 | 4.95 | 6.28 | 6.02 | 7.84 | 9.77 nM | – | – | – | – | – | – | – | – | – | – |
| CC(C)CN(C[C@@H](O)[C@H](Cc1ccccc1)NC(=O)O[C@H]1CO[C@H]2OCC[C@H]21)S(=O)(=O)c1ccc2nc(N(C)C)oc2c1 | 6.92 | < 4.49 | 5.38 | 6.58 | 6.66 | 4.17 nM | – | – | – | – | – | – | – | – | – | – |
| Cc1c(O)cccc1C(=O)N[C@@H](CSc1ccccc1)[C@H](O)CN1C[C@H]2CCCC[C@H]2C[C@H]1C(=O)NC(C)(C)C | 5.9 | 4.75 | 5.82 | 6.28 | 5.31 | 70.8 nM | – | – | – | – | – | – | – | – | – | – |
| CC(C)CN(C[C@@H](O)[C@H](Cc1ccccc1)NC(=O)O[C@H]1CO[C@H]2OCC[C@H]21)S(=O)(=O)c1ccc2nc(N(C)CCCN3CCCC3)oc2c1 | 6.34 | < 4.49 | 5.22 | 6.22 | 6.63 | 69.2 nM | – | – | – | – | – | – | – | – | – | – |
| CC(C)CN(C[C@@H](O)[C@H](Cc1ccccc1)NC(=O)O[C@H]1CO[C@H]2OCC[C@H]21)S(=O)(=O)c1ccc2nc(N(C)CCN3CCCC3)oc2c1 | 6.73 | < 4.49 | 5.85 | 6.55 | 6.65 | 33.1 nM | – | – | – | – | – | – | – | – | – | – |
| CC(C)CN(C[C@@H](O)[C@H](Cc1ccccc1)NC(=O)O[C@H]1CO[C@H]2OCC[C@H]21)S(=O)(=O)c1ccc2nc(N(C)CCCN(C)C)sc2c1 | 7.32 | 4.68 | 6.08 | 6.71 | 6.95 | 14.8 nM | 1 h | 47% | 2.9 h | 8.5 ×10⁻⁶ cm/s | 1180 µg/mL (≈ 1680 µM) | 1680 ng/mL | 2 ×10⁻⁶ cm/s | 6590 ng·h/mL | 1640 µg/mL (≈ 2330 µM) | – |
| CC(C)CN(C[C@@H](O)[C@H](Cc1ccccc1)NC(=O)O[C@H]1CO[C@H]2OCC[C@H]21)S(=O)(=O)c1ccc2nc(N(C)CCN3CCCC3)sc2c1 | 6.85 | 4.52 | 5.64 | 6.29 | 6.5 | 5.62 nM | – | – | – | – | – | – | – | – | – | – |
| CC(C)CN(C[C@@H](O)[C@H](Cc1ccccc1)NC(=O)O[C@H]1CO[C@H]2OCC[C@H]21)S(=O)(=O)c1ccc2nc(NCCN(C)C)oc2c1 | 7.61 | < 4.49 | 6.7 | 6.81 | 6.87 | 81.3 nM | – | – | – | – | – | – | – | – | – | – |
| CC(C)(C)NC(=O)[C@@H]1CN(Cc2cccnc2)CCN1C[C@@H](O)C[C@@H](Cc1ccccc1)C(=O)N[C@H]1c2ccccc2C[C@H]1O.O | 5.9 | < 4.49 | 6.39 | 6.47 | 5.97 | 39.8 nM | – | – | – | – | – | – | – | – | – | – |
| CC(C)CN(C[C@@H](O)[C@H](Cc1ccccc1)NC(=O)O[C@H]1CO[C@H]2OCC[C@H]21)S(=O)(=O)c1ccc2nc(NCCN3CCCC3)sc2c1 | 7.91 | < 4.49 | 7.49 | 7.86 | 7.88 | 11 nM | 0.5 h | 56% | 1.66 h | 21.7 ×10⁻⁶ cm/s | < 10 µg/mL | 1970 ng/mL | 3.5 ×10⁻⁶ cm/s | 6050 ng·h/mL | 90 µg/mL (≈ 128 µM) | 0.0637 nM |
| CC(C)CN(C[C@@H](O)[C@H](Cc1ccccc1)NC(=O)O[C@H]1CO[C@H]2OCC[C@H]21)S(=O)(=O)c1ccc2nc(NCCCN(C)C)sc2c1 | 8.17 | 4.73 | 7.53 | 7.72 | 7.69 | 57.5 nM | – | – | – | – | – | – | – | – | – | – |
| CC(C)c1nc(CN(C)C(=O)N[C@H](C(=O)N[C@@H](Cc2ccccc2)C[C@H](O)[C@H](Cc2ccccc2)NC(=O)OCc2cncs2)C(C)C)cs1 [RITONAVIR] | 5.3 | 4.53 | 4.89 | 4.97 | 5.99 | 64.6 nM | – | – | – | – | – | – | – | – | – | – |
| CC(C)CN(C[C@@H](O)[C@H](Cc1ccccc1)NC(=O)O[C@H]1CO[C@H]2OCC[C@H]21)S(=O)(=O)c1ccc2nc(N(C)C)sc2c1 | – | < 4.49 | 5.36 | 6.59 | 7.31 | 3.47 nM | – | – | – | – | – | – | – | – | – | – |
| CNCCNc1nc2ccc(S(=O)(=O)N(CC(C)C)C[C@@H](O)[C@H](Cc3ccccc3)NC(=O)O[C@H]3CO[C@H]4OCC[C@H]43)cc2s1 | 6.43 | < 4.49 | 6.11 | 6.5 | 6.49 | 209 nM | – | – | – | – | – | – | – | – | – | – |
| CC(C)CN(C[C@@H](O)[C@H](Cc1ccccc1)NC(=O)OC1CCOC1)S(=O)(=O)c1ccc(N)cc1 (single isomer, unassigned) | 6.01 | < 4.49 | 4.95 | 5.75 | 6.43 | 43.7 nM | – | – | – | – | – | – | – | – | – | – |
| CC(C)(C)NC(=O)[C@@H]1C[C@@H]2CCCC[C@@H]2CN1C[C@@H](O)[C@H](Cc1ccccc1)NC(=O)[C@H](CC(N)=O)NC(=O)c1ccc2ccccc2n1 | 5.91 | 4.68 | 7.54 | 6.3 | 6.83 | 26.3 nM | – | – | – | – | – | – | – | – | – | – |
| CC(C)CN(C[C@@H](O)[C@H](Cc1ccccc1)NC(=O)O[C@H]1CO[C@H]2OCC[C@H]21)S(=O)(=O)c1ccc2ncsc2c1 | 8.11 | < 4.49 | 6.57 | 7.78 | 7.83 | 1.1 nM | – | – | – | – | – | – | – | – | – | – |
| CCC[C@@]1(CCc2ccccc2)CC(O)=C([C@H](CC)c2cccc(NS(=O)(=O)c3ccc(C(F)(F)F)cn3)c2)C(=O)O1 | – | < 4.49 | 6.15 | 6.73 | 5.74 | 501 nM | – | – | – | – | – | – | – | – | – | – |
| CNc1nc2ccc(S(=O)(=O)N(CC(C)C)C[C@@H](O)[C@H](Cc3ccccc3)NC(=O)O[C@H]3CO[C@H]4OCC[C@H]43)cc2s1 | 8.81 | < 4.49 | 7.81 | 8.59 | 8.81 | 0.912 nM | – | 72% | – | 14.2 ×10⁻⁶ cm/s | < 10 µg/mL | – | 19.3 ×10⁻⁶ cm/s | – | < 10 µg/mL | – |
| CC(C)CN(C[C@@H](O)[C@H](Cc1ccccc1)NC(=O)O[C@H]1CO[C@H]2OCC[C@H]21)S(=O)(=O)c1ccc2nc(N(C)CCCN3CCCC3)sc2c1 | 7.36 | 4.58 | 5.52 | 6.81 | 6.16 | 24 nM | – | – | – | – | – | – | – | – | – | – |
| CC(C)CN(C[C@@H](O)[C@H](Cc1ccccc1)NC(=O)O[C@H]1CO[C@H]2OCC[C@H]21)S(=O)(=O)c1ccc2nc(N)sc2c1 | 8.42 | 4.77 | 7.9 | 8.59 | 8.51 | 9.12 nM | – | 77% | – | 27.3 ×10⁻⁶ cm/s | < 10 µg/mL | – | 9.9 ×10⁻⁶ cm/s | – | < 10 µg/mL | – |
| CC(C)CN(C[C@@H](O)[C@H](Cc1ccccc1)NC(=O)O[C@H]1CO[C@H]2OCC[C@H]21)S(=O)(=O)c1ccc2nc(NCCN(C)C)sc2c1 | 8.09 | < 4.49 | 7.67 | 7.9 | 7.84 | 11.2 nM | – | 19% | – | 26.6 ×10⁻⁶ cm/s | 40 µg/mL (≈ 59.2 µM) | – | 6.1 ×10⁻⁶ cm/s | – | 410 µg/mL (≈ 607 µM) | – |
| CC(C)CN(C[C@@H](O)[C@H](Cc1ccccc1)NC(=O)O[C@H]1CO[C@H]2OCC[C@H]21)S(=O)(=O)c1ccc2nc(NCCN3CCCC3)oc2c1 | 7.48 | 4.49 | 6.88 | 7.21 | 7.12 | 26.3 nM | – | – | – | – | – | – | – | – | – | – |
| COC(=O)N[C@H](C(=O)N[C@@H](Cc1ccccc1)[C@@H](O)CN(Cc1ccc(-c2ccccn2)cc1)NC(=O)[C@@H](NC(=O)OC)C(C)(C)C)C(C)(C)C [ATAZANAVIR] | – | 4.53 | 7.23 | 7.32 | 5.78 | 15.1 nM | – | – | – | – | – | – | – | – | – | – |
